Experimental data as given in ChEMBL document CHEMBL1146603, “Use of a pharmacophore model to discover a new class of influenza endonuclease inhibitors” (J Med Chem, 2003).

What was measured:
[1] = molecular target: Polymerase acidic protein (Influenza A virus (A/Puerto Rico/8/1934(H1N1)), UniProt P03433); experiment: Inhibitory concentration against cap-dependent endonuclease activity of influenza virus RNP; format: functional, unidentified influenza virus
Outline: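 Gel-based cap-dependent endonuclease assay. 1 nM influenza RNP was incubated with 0.1 nM cap-labeled 20-mer G20 RNA in 50 mM Tris-HCl pH 8 with 1 mM MgCl₂, 20 mM KCl, 1 U/μL RNase inhibitor and 0.3% Triton X-100, for 5 min at 31 °C. Cleavage products were resolved on polyacrylamide gels and quantified by phosphorimager. IC50 came from dose–response curves.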

[2] = molecular target: Polymerase acidic protein (Influenza B virus (strain B/Lee/1940), UniProt Q9QLI9); experiment: Inhibitory concentration against cap-dependent endonuclease activity of influenza B/Lee/40 RNP; format: functional
Outline: (§1)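 Cap-dependent transcription run on a filter plate. 10 nM RNP purified from A/PR/8/34 or B/Lee/40 virus was mixed with 0.01 mg/mL AMV RNA, 50 μM GTP, 50 μM CTP, 500 μM ATP and 5 μM [radiolabeled] UTP. Buffer was 50 mM Tris-HCl pH 8 with 100 mM KCl, 5 mM MgCl₂, 10% DMSO, 5 mM DTT and 0.2 mg/mL BSA. Incubation was 90 min at 31 °C. TCA-precipitated RNA was scintillation-counted. IC50 came from dose–response curves.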

[3] = tested on: unidentified influenza virus; experiment: Effective concentration against influenza virus in MDCK cells; format: functional, organism-based
Outline: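 Antiviral dose–response read as protection of MDCK cells from influenza virus-induced cell death.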

[4] = molecular target: Polymerase acidic protein (Influenza A virus (A/Puerto Rico/8/1934(H1N1)), UniProt P03433); experiment: Inhibitory concentration against cap-dependent endonuclease activity of influenza A/PR/8/34 RNP; format: functional; outline: as §1
[5] = molecular target: Polymerase acidic protein (Influenza A virus (A/Puerto Rico/8/1934(H1N1))) (UniProt P03433); experiment: Percent inhibition of cap-dependent endonuclease activity of influenza virus RNP at 100 uM; format: functional; settings: unidentified influenza virus

Polymerase acidic protein, sequence (Q9QLI9 whole entry): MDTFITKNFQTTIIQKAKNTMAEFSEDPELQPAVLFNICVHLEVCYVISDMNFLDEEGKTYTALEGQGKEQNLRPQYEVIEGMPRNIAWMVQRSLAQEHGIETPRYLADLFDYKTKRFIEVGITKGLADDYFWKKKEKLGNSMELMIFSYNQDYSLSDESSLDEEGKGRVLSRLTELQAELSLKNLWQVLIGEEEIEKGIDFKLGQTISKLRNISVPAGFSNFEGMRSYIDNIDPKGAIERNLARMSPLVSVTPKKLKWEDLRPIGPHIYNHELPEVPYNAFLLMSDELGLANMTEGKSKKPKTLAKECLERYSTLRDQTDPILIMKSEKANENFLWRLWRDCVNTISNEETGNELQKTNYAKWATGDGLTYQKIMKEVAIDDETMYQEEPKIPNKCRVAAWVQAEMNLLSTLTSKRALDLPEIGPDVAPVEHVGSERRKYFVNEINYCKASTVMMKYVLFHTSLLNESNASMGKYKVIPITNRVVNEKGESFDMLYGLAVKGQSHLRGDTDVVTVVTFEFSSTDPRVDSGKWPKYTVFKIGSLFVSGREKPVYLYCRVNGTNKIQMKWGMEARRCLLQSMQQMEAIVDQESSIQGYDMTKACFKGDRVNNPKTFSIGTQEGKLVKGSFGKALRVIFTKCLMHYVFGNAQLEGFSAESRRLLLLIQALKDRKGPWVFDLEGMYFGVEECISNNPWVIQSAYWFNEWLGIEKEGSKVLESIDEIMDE

O=C1CCc2ccccc2C(=O)N1O
IC50 [1]: > 1000 µM

CON1C(=O)Cc2ccccc2C1=O
IC50 [1]: 710 µM

COCON1C(=O)C(CC(C)C)=N/C(=C\C(C)C)C1=O
IC50 [1]: > 355 µM

O=C1c2ccccc2C(=O)N1O
IC50 [1]: > 500 µM

O=C(Nc1ccc2c(C(=O)c3ccccc3)c(O)n(O)c2c1)c1ccccc1
IC50 [2]: 56 µM | EC50 [3]: > 90 µM | IC50 [4]: 10 µM

O=C(c1ccccc1)c1c(O)n(O)c2cc(NC(=O)C3CCCCC3)ccc12
IC50 [4]: 18 µM

CC(=O)c1c(O)n(O)c2cc(NC(=O)c3ccc4ccccc4c3)ccc12
IC50 [2]: 18 µM | EC50 [3]: 21 µM | IC50 [4]: 9 µM

CC(C)/C=C1\N=C(CC(C)C)C(=O)N(O)C1=O
IC50 [1]: 5.5 µM

O=C(Nc1ccc2c(C(=O)c3ccccc3)c(O)n(O)c2c1)c1cnc2ccccc2n1
IC50 [4]: 17 µM

CC(=O)c1c(O)n(O)c2cc(NC(=O)c3cccs3)ccc12
IC50 [4]: 40 µM

CCC(=O)c1c(O)n(O)c2cc(NC(=O)c3cccs3)ccc12
IC50 [4]: 35 µM

CCC(=O)c1c(O)n(O)c2cc(NC(=O)/C=C/c3ccccc3Cl)ccc12
IC50 [4]: 8 µM

CCC(=O)c1c(O)n(O)c2cc(NC(=O)c3cnc4ccccc4n3)ccc12
IC50 [4]: 10 µM

CC(=O)c1c(O)n(O)c2cc(NC(=O)c3cnc4ccccc4n3)ccc12
IC50 [4]: 11 µM

O=C(c1ccccc1)c1c(O)n(O)c2cc(NS(=O)(=O)c3cccs3)ccc12
IC50 [4]: 48 µM

O=C1Cc2ccccc2CC(=O)N1O
IC50 [1]: > 1000 µM

CC(C)CC1=N/C(=C\c2ccc(F)cc2)C(=O)NC1=O
IC50 [1]: > 365 µM

O=C(NO)c1ccccc1 [BENZOHYDROXAMATE]
IC50 [1]: > 500 µM

CC(=O)c1c(O)n(O)c2cc(NC(=O)Nc3cccc(C(=O)O)c3)ccc12
IC50 [4]: 14 µM

O=C(Nc1ccc2c(C(=O)c3ccccc3)c(O)n(O)c2c1)c1ccc(Cl)cc1Cl
IC50 [4]: 38 µM

O=c1[nH]c2nccnc2c(=O)n1O
IC50 [1]: 95 µM

CCC(=O)c1c(O)n(O)c2cc(NC(=O)Nc3ccccc3)ccc12
IC50 [4]: 40 µM

O=C1Cc2ccccc2CN1O
IC50 [1]: 100 µM | inhibition [5]: 25%

NN1C(=O)Cc2ccccc2C1=O
IC50 [1]: 800 µM

O=C(Nc1ccc2c(C(=O)c3ccccc3)c(O)n(O)c2c1)c1cccs1
IC50 [4]: 20 µM

O=C(Nc1ccc2c(C(=O)c3ccccc3)c(O)n(O)c2c1)c1ccc2ccccc2c1
IC50 [2]: 29 µM | EC50 [3]: > 40 µM | IC50 [4]: 8 µM

O=c1c2nccnc2ncn1O
IC50 [1]: > 500 µM

O=C(/C=C/c1ccccc1Cl)Nc1ccc2c(C(=O)c3ccccc3)c(O)n(O)c2c1
IC50 [2]: 26 µM | EC50 [3]: > 30 µM | IC50 [4]: 9.5 µM

CCC(=O)c1c(O)n(O)c2cc(NC(=O)Nc3cccc(C(=O)O)c3)ccc12
IC50 [4]: 10 µM

CC(=O)c1c(O)n(O)c2cc(NC(=O)/C=C/c3ccccc3Cl)ccc12
IC50 [4]: 26 µM

CCc1cc(OC)c(OC)c(C(=O)NC[C@@H]2CCCN2CC)c1OC
IC50 [4]: 32 µM

O=C(O)C(=O)/C=C(\O)c1ccc(C2CCCCC2)cc1
IC50 [1]: 5 µM

O=C(Nc1cccc(C(=O)O)c1)Nc1ccc2c(C(=O)c3ccccc3)c(O)n(O)c2c1
IC50 [2]: 6 µM | EC50 [3]: > 100 µM | IC50 [4]: 3 µM

O=C(Nc1ccc2c(C(=O)c3ccccc3)c(O)n(O)c2c1)NC1CCCCC1
IC50 [4]: 50 µM

Cc1cc(C(=O)Nc2ccc3c(C(=O)c4ccccc4)c(O)n(O)c3c2)no1
EC50 [3]: > 100 µM | IC50 [4]: 9.5 µM

CCC(=O)c1c(O)n(O)c2cc(NC(=O)Nc3ccc(Cl)cc3)ccc12
IC50 [4]: 38 µM

CCC(=O)c1c(O)n(O)c2cc(NC(=O)c3ccc(Cl)cc3Cl)ccc12
IC50 [4]: 45 µM

CCC(=O)c1c(O)n(O)c2cc(NC(=O)Nc3ccccc3Cl)ccc12
IC50 [4]: 50 µM

O=C(Nc1ccccc1)Nc1ccc2c(C(=O)c3ccccc3)c(O)n(O)c2c1
IC50 [4]: 29 µM
